Converted amounts (≈) assume the structure as drawn.
What was measured:
Type in all cases: functional
[Clostridium] innocuum [1] = Antimicrobial activity against Clostridium innocuum by agar dilution method
Bacteroides uniformis [2] = experiment: Antimicrobial activity against Bacteroides uniformis assessed as resistant isolates by agar dilution method
Method in brief: (§1)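 CLSI agar dilution on enriched brucella agar (5% lysed defibrinated sheep blood, 1 μg/ml vitamin K1), plates made on test day. Log-phase inocula adjusted to 0.5 McFarland; about 10^5 CFU/spot by Steers replicator. Incubated anaerobically at 37°C for 48 h. MIC was the lowest concentration giving a marked change in growth versus the drug-free control plate. Resistance rates used CLSI anaerobe breakpoints. Controls were B. fragilis ATCC 25285 and B. thetaiotaomicron ATCC 29741.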

Parvimonas micra = experiment: Antimicrobial activity against Micromonas micros by agar dilution method
Method in brief: (§2)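 Gram-positive anaerobes were tested by CLSI agar dilution on brucella agar enriched with 5% lysed defibrinated sheep blood and 1 μg/ml vitamin K1. Inoculum was log-phase growth at 0.5 McFarland, about 10^5 CFU/spot by replicator. Incubation was anaerobic, 37°C, 48 h. MIC was the lowest concentration with a marked growth change versus the drug-free plate. Eubacterium lentum ATCC 43055 was the control, and tests were repeated if it fell outside the CLSI range.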

Cutibacterium acnes [3] = experiment: Antimicrobial activity against Propionibacterium acnes by agar dilution method
Method in brief: (§3)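 Log-phase isolates were adjusted to 0.5 McFarland, and about 10^5 CFU/spot was delivered by Steers replicator. Plates were incubated anaerobically at 37°C for 48 h. MIC was the lowest concentration giving a marked growth change versus the control plate. Eubacterium lentum ATCC 43055 was the QC strain, with repeats when out of range.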

Propionibacterium [4] = experiment: Antimicrobial activity against Propionibacterium sp. assessed as resistant isolates by agar dilution method
Method in brief: (§4)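 Agar dilution following CLSI on brucella agar with 5% lysed defibrinated sheep blood and 1 μg/ml vitamin K1, plates made on test day. Log-phase cells at 0.5 McFarland, about 10^5 CFU/spot by Steers replicator, 48 h anaerobic at 37°C. MIC read as the lowest concentration causing a marked growth change versus control. Resistance counted by CLSI anaerobe breakpoints. Eubacterium lentum ATCC 43055 served as control.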

Clostridioides difficile = experiment: Antimicrobial activity against Clostridium difficile by agar dilution method
Bacteroides ovatus [5] = experiment: Antimicrobial activity against Bacteroides ovatus assessed as resistant isolates by agar dilution method; method in brief: as §1
Bacteroides ovatus [6] = experiment: Antimicrobial activity against Bacteroides ovatus by agar dilution method
Method in brief: (§5)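 CLSI agar dilution on enriched brucella agar (5% lysed defibrinated sheep blood, 1 μg/ml vitamin K1), with drug plates made on the test day. Log-phase cells were adjusted to 0.5 McFarland, and about 10^5 CFU/spot was delivered by Steers replicator. Plates were incubated anaerobically at 37°C for 48 h. MIC was the lowest concentration giving a marked growth change versus the control plate. Controls were B. fragilis ATCC 25285 and B. thetaiotaomicron ATCC 29741.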

Phocaeicola vulgatus [7] = experiment: Antimicrobial activity against Bacteroides vulgatus assessed as resistant isolates by agar dilution method; method in brief: as §1
Bacteroides fragilis [8] = experiment: Antimicrobial activity against Bacteroides fragilis assessed as resistant isolates by agar dilution method; method in brief: as §1
[9] = test system: Peptoniphilus asaccharolyticus; experiment: Antimicrobial activity against Peptoniphilus asaccharolyticus by agar dilution method; method in brief: as §2
[10] = test system: Parabacteroides distasonis; experiment: Antimicrobial activity against Bacteroides distasonis by agar dilution method; method in brief: as §5
[11] = test system: Parabacteroides distasonis; experiment: Antimicrobial activity against Bacteroides distasonis assessed as resistant isolates by agar dilution method; method in brief: as §1
Cutibacterium acnes [12] = experiment: Antimicrobial activity against Propionibacterium acnes assessed as resistant isolates by agar dilution method; method in brief: as §4
Finegoldia magna [13] = experiment: Antimicrobial activity against Finegoldia magna by agar dilution method; method in brief: as §2
Clostridium tertium = experiment: Antimicrobial activity against Clostridium tertium by agar dilution method
Bacteroides caccae [14] = experiment: Antimicrobial activity against Bacteroides caccae by agar dilution method; method in brief: as §5
Finegoldia magna [15] = experiment: Antimicrobial activity against Finegoldia magna assessed as resistant isolates by agar dilution method; method in brief: as §4
Clostridium perfringens = experiment: Antimicrobial activity against Clostridium perfringens by agar dilution method
[16] = test system: Bacteroides thetaiotaomicron; experiment: Antimicrobial activity against Bacteroides thetaiotaomicron assessed as resistant isolates by agar dilution method; method in brief: as §1
[17] = test system: Bacteroides thetaiotaomicron; experiment: Antimicrobial activity against Bacteroides thetaiotaomicron by agar dilution method; method in brief: as §5
Bacteroides fragilis [18] = experiment: Antimicrobial activity against Bacteroides fragilis by agar dilution method; method in brief: as §5
Bacteroides eggerthii [19] = experiment: Antimicrobial activity against Bacteroides eggerthii by agar dilution method; method in brief: as §5
Bacteroides caccae [20] = experiment: Antimicrobial activity against Bacteroides caccae assessed as resistant isolates by agar dilution method; method in brief: as §1
[21] = test system: Clostridium paraputrificum; experiment: Antimicrobial activity against Clostridium paraputrificum by agar dilution method
Anaerococcus prevotii = experiment: Antimicrobial activity against Anaerococcus prevotii by agar dilution method; method in brief: as §2
Bacteroides eggerthii [22] = experiment: Antimicrobial activity against Bacteroides eggerthii assessed as resistant isolates by agar dilution method; method in brief: as §1
Bacteroides nordii [23] = experiment: Antimicrobial activity against Bacteroides nordii assessed as resistant isolates by agar dilution method; method in brief: as §1
Phocaeicola vulgatus [24] = experiment: Antimicrobial activity against Bacteroides vulgatus by agar dilution method; method in brief: as §5
Parabacteroides merdae [25] = experiment: Antimicrobial activity against Bacteroides merdae assessed as resistant isolates by agar dilution method; method in brief: as §1
Bacteroides nordii [26] = experiment: Antimicrobial activity against Bacteroides nordii by agar dilution method; method in brief: as §5
Bacteroides uniformis [27] = experiment: Antimicrobial activity against Bacteroides uniformis by agar dilution method; method in brief: as §5
[28] = test system: Peptoniphilus asaccharolyticus; experiment: Antimicrobial activity against Peptoniphilus asaccharolyticus assessed as resistant isolates by agar dilution method; conditions: pooled result: one value given for 4 cell lines, strains, targets or settings; method in brief: as §4
Clostridium subterminale = experiment: Antimicrobial activity against Clostridium subterminale by agar dilution method
Peptostreptococcus sp. = experiment: Antimicrobial activity against Peptostreptococcus sp. by agar dilution method; method in brief: as §3
Propionibacterium [29] = experiment: Antimicrobial activity against Propionibacterium sp. by agar dilution method; method in brief: as §3
[Clostridium] innocuum [30] = Antimicrobial activity against Clostridium innocuum assessed as resistant isolates by agar dilution method; conditions: pooled result: one value given for 4 cell lines, strains, targets or settings
Parabacteroides merdae [31] = experiment: Antimicrobial activity against Bacteroides merdae by agar dilution method; method in brief: as §5

Work on `C[C@@H](O)[C@H]1C(=O)N2C(C(=O)O)=C(S[C@@H]3CN[C@H](C(=O)N(C)C)C3)[C@H](C)[C@H]12` [MEROPENEM] yielded an MIC50 ([Clostridium] innocuum [1]) of 2 µg/mL (≈ 5.22 µM), an MIC90 ([Clostridium] innocuum [1]) of 2 µg/mL (≈ 5.22 µM) and an Activity (Bacteroides uniformis [2]) of 0%. It also gave an MIC50 (Parvimonas micra) of 0.125 µg/mL (≈ 0.326 µM), an MIC90 (Parvimonas micra) of 0.5 µg/mL (≈ 1.3 µM) and an MIC (Cutibacterium acnes [3]) of 0.06 µg/mL (≈ 0.156 µM). For the same compound, the MIC50 (Cutibacterium acnes [3]) was 0.06 µg/mL (≈ 0.156 µM), the MIC90 (Cutibacterium acnes [3]) was 0.06 µg/mL (≈ 0.156 µM) and the Activity (Propionibacterium [4]) was 0%. The MIC (Clostridioides difficile) was 1 µg/mL (≈ 2.61 µM), the Activity (Bacteroides ovatus [5]) was 0% and the MIC50 (Bacteroides ovatus [6]) was 0.5 µg/mL (≈ 1.3 µM). The MIC90 (Bacteroides ovatus [6]) was 2 µg/mL (≈ 5.22 µM), the Activity (Phocaeicola vulgatus [7]) was 0% and the Activity (Bacteroides fragilis [8]) was 1.5%. For the same compound, the MIC50 [9] was 0.125 µg/mL (≈ 0.326 µM), the MIC90 [9] was 0.5 µg/mL (≈ 1.3 µM) and the MIC50 [10] was 1 µg/mL (≈ 2.61 µM). For the same compound, the MIC90 [10] was 2 µg/mL (≈ 5.22 µM), the Activity [11] was 0% and the Activity (Cutibacterium acnes [12]) was 0%. It also gave an MIC50 (Finegoldia magna [13]) of 0.125 µg/mL (≈ 0.326 µM), an MIC90 (Finegoldia magna [13]) of 0.125 µg/mL (≈ 0.326 µM) and an MIC50 (Clostridium tertium) of 2 µg/mL (≈ 5.22 µM). It also gave an MIC90 (Clostridium tertium) of 2 µg/mL (≈ 5.22 µM), an MIC50 (Bacteroides caccae [14]) of 0.25 µg/mL (≈ 0.652 µM) and an MIC90 (Bacteroides caccae [14]) of 2 µg/mL (≈ 5.22 µM). For the same compound, the Activity (Finegoldia magna [15]) was 0%, the MIC (Clostridium perfringens) was 0.06 µg/mL (≈ 0.156 µM) and the MIC50 (Clostridium perfringens) was 0.06 µg/mL (≈ 0.156 µM). For the same compound, the MIC90 (Clostridium perfringens) was 0.125 µg/mL (≈ 0.326 µM), the Activity [16] was 0% and the MIC50 [17] was 0.5 µg/mL (≈ 1.3 µM). It also gave an MIC90 [17] of 2 µg/mL (≈ 5.22 µM), an MIC50 (Bacteroides fragilis [18]) of 0.25 µg/mL (≈ 0.652 µM) and an MIC90 (Bacteroides fragilis [18]) of 1 µg/mL (≈ 2.61 µM). The MIC50 (Bacteroides eggerthii [19]) was 0.25 µg/mL (≈ 0.652 µM), the MIC90 (Bacteroides eggerthii [19]) was 1 µg/mL (≈ 2.61 µM) and the Activity (Bacteroides caccae [20]) was 0%. It also gave an MIC50 [21] of 2 µg/mL (≈ 5.22 µM), an MIC90 [21] of 2 µg/mL (≈ 5.22 µM) and an MIC50 (Anaerococcus prevotii) of 0.125 µg/mL (≈ 0.326 µM). The MIC90 (Anaerococcus prevotii) was 0.5 µg/mL (≈ 1.3 µM), the Activity (Bacteroides eggerthii [22]) was 0% and the Activity (Bacteroides nordii [23]) was 0%. It also gave an MIC50 (Phocaeicola vulgatus [24]) of 0.5 µg/mL (≈ 1.3 µM), an MIC90 (Phocaeicola vulgatus [24]) of 2 µg/mL (≈ 5.22 µM) and an Activity (Parabacteroides merdae [25]) of 0%. For the same compound, the MIC50 (Bacteroides nordii [26]) was 0.25 µg/mL (≈ 0.652 µM), the MIC90 (Bacteroides nordii [26]) was 1 µg/mL (≈ 2.61 µM) and the MIC50 (Bacteroides uniformis [27]) was 0.25 µg/mL (≈ 0.652 µM). The MIC90 (Bacteroides uniformis [27]) was 0.5 µg/mL (≈ 1.3 µM), the Activity [28] was 0% and the MIC50 (Clostridium subterminale) was 2 µg/mL (≈ 5.22 µM). For the same compound, the MIC90 (Clostridium subterminale) was 2 µg/mL (≈ 5.22 µM), the MIC50 (Peptostreptococcus sp.) was 0.125 µg/mL (≈ 0.326 µM) and the MIC90 (Peptostreptococcus sp.) was 0.5 µg/mL (≈ 1.3 µM). The MIC (Propionibacterium [29]) was 0.06 µg/mL (≈ 0.156 µM), the MIC50 (Propionibacterium [29]) was 0.06 µg/mL (≈ 0.156 µM) and the MIC90 (Propionibacterium [29]) was 0.25 µg/mL (≈ 0.652 µM). The Activity ([Clostridium] innocuum [30]) was 0%, the MIC50 (Parabacteroides merdae [31]) was 0.25 µg/mL (≈ 0.652 µM) and the MIC90 (Parabacteroides merdae [31]) was 1 µg/mL (≈ 2.61 µM).

Source: ChEMBL document CHEMBL1275561, “In vitro activities of doripenem, a new broad-spectrum carbapenem, against recently collected clinical anaerobic isolates, with emphasis on the Bacteroides fragilis group” (2008)
